procasp7 counter: activates human procaspase-7, counter-screen for procaspase-3 activators; P55210; activation, % at 8.5 µM; recombinant procaspase-7, Ac-DEVD-pNA absorbance 405 nm; D23A/D198A/D206A triple mutant, cannot self-cleave; scale: DMSO 0, 5 µM enzyme 100; 330,000 compounds, 0.093% hits;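 active means percent activation above the screen-wide mean plus 3 SD, cut at about 25% in these data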
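Detection: p-Nitroaniline absorbance at 405 nm, read at 0 and 120 min; system: Uncleavable procaspase-7 mutant enzyme; evaluation: % activation from two-timepoint absorbance difference, scaled to controls; times: 1 h enzyme–compound preincubation and 2 h substrate reaction, both 25 °C; buffer or medium: Zinc-free HEPES pH 7.4 with 300 mM NaCl, 0.01% Triton X-100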
LANA-H2A inh: blocks KSHV LANA binding to histone H2A/H2B | Q9QR71 | cell-free LANA-H2A/H2B peptide, fluorescence polarization | inhibition, % (concentration not given with the values) | 320,000 compounds, 0.6% hits; in the data active means inhibition mostly above about 10%, no sharp cut-off; inactive means mostly below about 6.7%
ARFGAP1 inh: inhibits rat ARF GTPase activating protein 1; Q62848; Arfgap1-stimulated ARF1 GTP hydrolysis, GDP FP detection; inhibition, % at 16.5 µM; 360,000 compounds, 0.26% hits;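 active means inhibition above a per-plate limit, mean inhibition of low control wells plus 3 SD, cut at about 25% in these data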;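 further: 0% = DMSO wells with enzyme and 100% = wells lacking Arfgap1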
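System: truncated rat Arfgap1 GAP domain / Medium: HEPES-based buffer, pH 7.5 / Also added: N-terminally truncated human ARF1-GTP substrate / Incubation: enzyme reaction 120 min at 25 °C after 20 min preincubation / Measured by: FP of antibody-bound GDP Alexa 633 tracer, ex 620/em 688 nm / Replicates: singlicate, each compound tested once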
procasp3 activ: activates human procaspase-3; P42574; recombinant procaspase-3 D3A, Ac-DEVD-pNA absorbance 405 nm; activation, % at 8.5 µM; 330,000 compounds, 0.11% hits; AID 463141;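 active means activation above the mean of all tested compounds plus 3 SD, cut at about 21% in these data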;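 further: 0% = DMSO alone and 100% = DMSO wells spiked with extra 5 µM PC-3 D3A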
Target sequence (P42574 whole entry D9A/D28A/D175A): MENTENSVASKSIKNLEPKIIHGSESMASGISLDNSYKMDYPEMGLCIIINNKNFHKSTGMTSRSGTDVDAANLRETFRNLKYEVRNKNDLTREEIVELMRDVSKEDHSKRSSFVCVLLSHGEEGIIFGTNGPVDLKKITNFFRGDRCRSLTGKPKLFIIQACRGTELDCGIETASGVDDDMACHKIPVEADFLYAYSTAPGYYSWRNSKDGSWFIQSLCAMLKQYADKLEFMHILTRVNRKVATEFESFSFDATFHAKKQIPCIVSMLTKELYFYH
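Assay system – Procaspase-3 D3A mutant, all three cleavage aspartates alanine · Controls – DMSO-only low control, 5 µM PC-3 D3A high control · Schedule – 1 h compound preincubation, 2 h substrate hydrolysis at 25 °C · Signal – 405 nm absorbance of p-nitroaniline, reads at 0 and 120 min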
CR mimetic SO: yeast age-related superoxide inhibition as caloric restriction mimetic | S. cerevisiae aged cells, superoxide DHE fluorescence; hits give low values | superoxide response (% of plate mean), % at 10 µM | 330,000 compounds, 0.18% hits | AID 2690;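 active means superoxide response under a set limit, about three screen SD below normal, cut at about 65% in these data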;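 further: yeast aged for seven days with compound at 30 °C before DHE staining; 100% = average MFI of all compound-treated wells on the plate with controls excluded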
ASAP1 GAP inh: ASAP1 ArfGAP inhibition; AID 624377; ASAP1-stimulated ARF1 GTP hydrolysis, GDP FP detection; inhibition, % at 16.5 µM; Q9ULH1; 360,000 compounds, 0.19% hits; in the data active means inhibition above about 25%;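 further: 0% = vehicle with enzyme and substrate and 100% = no enzyme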
Target sequence (Q9ULH1 325-724 limits assumed): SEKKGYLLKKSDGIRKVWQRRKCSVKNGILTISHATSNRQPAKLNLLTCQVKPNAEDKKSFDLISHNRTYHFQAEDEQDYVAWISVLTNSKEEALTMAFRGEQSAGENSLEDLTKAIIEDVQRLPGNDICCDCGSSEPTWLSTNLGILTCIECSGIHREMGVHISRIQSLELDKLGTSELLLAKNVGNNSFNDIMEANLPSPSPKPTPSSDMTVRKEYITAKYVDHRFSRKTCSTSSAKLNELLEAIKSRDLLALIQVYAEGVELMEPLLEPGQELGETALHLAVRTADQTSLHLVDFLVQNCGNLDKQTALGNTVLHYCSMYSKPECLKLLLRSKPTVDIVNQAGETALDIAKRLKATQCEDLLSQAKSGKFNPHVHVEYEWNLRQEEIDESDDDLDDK
CR mimetic CP: confirmation of caloric restriction mimetics inhibiting yeast age-related superoxide; S. cerevisiae aging, superoxide DHE fluorescence; hits give low values; superoxide response (% of plate), % at 10 µM; 850 compounds, 1% hits; shares compounds with CR mimetic SO;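 active means superoxide signal below 65% of the plate average of sample wells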;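 further: cells aged with compound for 7 days at 30 degrees C before staining; 100% equals mean DHE fluorescence of all compound wells on the plate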
DHE fluor count: counter-screen for compounds affecting DHE oxidation and fluorescence in yeast; shares compounds with CR mimetic SO; S. cerevisiae BY4741, flow cytometry; hits give low values; fluorescence response, % at 10 µM; 850 tested, under 10 active;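 active means fluorescence response below 15%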;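 further: percent of the mean fluorescence averaged over all compound wells on the plate; lower means stronger quenching of DHE signal or ROS scavenging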
Numbers without * were called inactive; x = no result shown. Shown are actives, neighbours in structure and some others; about 1.2% of the full set was active somewhere.

SMILES	procasp7 counter	LANA-H2A inh	ARFGAP1 inh	procasp3 activ	CR mimetic SO	ASAP1 GAP inh	CR mimetic CP	DHE fluor count
Cc1cc(C)nc(CCNC(=O)C2CCC(=O)N(Cc3ccccc3F)C2)n1 (stereo not drawn)	0.6	10.0	-7.5	-0.9	64.7*	2.6	94.9	94.8
Cc1cccc([C@H]2[C@@H]3C=CCC[C@@H]3C(=O)N2Cc2ccccc2)c1	-3.0	x	1.5	-7.0	126.3	6.2	x	x
C[C@@H]1CN([C@@H](C)CO)C(=O)CCCn2cc(nn2)CO[C@H]1CN(C)C(=O)Nc1cccc2ccccc12	x	x	6.9	x	x	7.8	x	x
CCOc1ccc(-n2c(SCC(=O)NCc3ccco3)nc3c(c2=O)SCC3)cc1	-9.4	-2.7	20.2	-4.0	115.1	9.0	x	x
Cn1c(=S)[nH]c(=O)c2ncc(=O)[nH]c21	-1.4	5.1	-8.1	-1.9	62.9*	-0.4	103.1	91.4
CC(=O)Nc1csc2ccccc12	0.9	-1.2	0.9	-1.5	94.6	-0.1	x	x
Cc1ccc(CNC(=O)Cn2nnc(C(=O)Nc3cc(C)ccc3C)c2N)cc1	-5.3	-3.0	0.6	6.3	57.2*	8.3	98.6	105.1
Cc1ccc2ccccc2c1NC(=O)CNCc1ccccc1	x	x	7.2	x	x	-5.7	x	x
COCc1nnc(NC(=O)c2ccc(S(=O)(=O)N3CCOCC3)cc2)o1	-3.7	1.5	-4.3	1.3	102.6	1.2	118.1	116.8
CCOc1ccccc1C(=O)N1CCN(c2cccc(Cl)c2)CC1	1.2	0.2	-2.0	1.7	119.5	11.2	97.5	90.8
CC(C)n1c(=O)c2c(O)cc(=O)oc2c2ccccc21	-8.0	1.2	1.8	-1.5	71.4	-6.6	87.0	97.7
COC(=O)C1CN(C(=O)C(C)Oc2ccccc2Cl)c2ccccc2O1 (stereo not drawn)	-2.8	4.5	1.1	3.2	63.5*	7.7	101.2	101.6
CC(=O)Nc1ccc(S(=O)(=O)N2CCN(S(=O)(=O)N3CCCCCC3)CC2)cc1	0.6	-1.2	-2.6	2.4	110.7	6.2	x	x
CCC(=O)N1CCc2cc(S(=O)(=O)NCCC(=O)N3CCN(c4cccc(C)c4)C(C)C3)ccc21 (stereo not drawn)	5.1	0.7	1.4	6.8	63.3*	7.6	105.1	109.1
CCOc1ccccc1C(=O)N1c2ccccc2Sc2ccccc21	-2.8	-4.1	-3.2	-3.3	57.2*	-11.8	85.8	93.5
COc1ccc(C2C=C(c3ccccc3)Nc3nc(CCCO)nn32)cc1 (stereo not drawn)	1.9	-0.1	15.3	6.1	94.4	1.9	x	x
Nc1nnc(SCC(=O)Nc2cccnc2Cl)s1	-2.2	2.3	14.1	1.9	100.5	2.8	x	x
Cc1cc([N+](=O)[O-])nn1Cc1ccc(C(=O)N/N=C/c2ccc(O)cc2O)cc1	0.1	5.1	9.4	-0.1	64.9*	10.5	94.5	94.0
COc1ccc(S(=O)(=O)N2CCC(C(=O)NCCC(=O)NCc3ccncc3)CC2)cc1	12.8	-1.8	-0.4	-0.4	89.3	3.0	x	x
COc1ccc(C(=O)N2CCN(c3cccc(Cl)c3)CC2)c(OC)c1	3.9	0.2	-2.5	3.2	103.7	-1.9	107.6	99.8
CSc1ncc(Cl)c(C(=O)Nc2cccc(C)c2)n1	-1.6	-0.1	10.2	1.0	96.0	2.8	100.5	89.8
CSc1ncc(Cl)c(C(=O)Nc2ccccc2Br)n1	-2.3	-1.5	-8.9	7.2	103.5	-0.6	104.7	108.1
O=C(Cc1cccs1)N1CCN(c2ccc([N+](=O)[O-])cc2)CC1	-2.6	0.4	-1.0	0.8	90.6	5.7	x	x
CN(C(=O)CN1CCN(c2ccc([N+](=O)[O-])cn2)CC1)c1ccccc1	-6.5	2.2	x	2.6	130.0	x	96.4	103.2
COc1ccc(C(=O)NC(=S)Nc2ccc(N3CCCC3)cc2)cc1	-2.3	5.1	10.2	0.8	98.5	-2.4	x	x
SMILES	procasp7 counter	LANA-H2A inh	ARFGAP1 inh	procasp3 activ	CR mimetic SO	ASAP1 GAP inh	CR mimetic CP	DHE fluor count
O=C(C1CC(=O)N(c2ccc(F)cc2)C1)N1CCOCC1 (stereo not drawn)	3.0	-2.0	-2.3	2.4	103.7	-3.6	x	x
Cc1cccc(C)c1C(=O)N[C@@H](Cc1ccccc1)C(=O)O	6.9	0.8	5.7	-6.1	x	13.8	x	x
O=C(NCc1ccncc1)Nc1ccccc1	-3.6	-4.1	-4.5	7.9	96.3	9.4	x	x
COc1ccc(C(=O)N2CCN(c3ccc(C)cc3)CC2)cc1OC	0.7	8.4	1.3	-4.1	91.0	-10.4	110.5	105.7
COC(=O)C1C(=O)C=C(Nc2ccc(F)cc2)CC1c1ccc(OC)cc1 (stereo not drawn)	16.9	-2.6	5.4	3.5	65.4*	-3.2	113.3	105.4
Cc1nc(Cc2nnc(SCC(=O)N3c4ccccc4NC(=O)C3(C)C)o2)cs1	x	x	-10.5	x	x	-12.2	x	x
COc1ccc(CCN2C(=O)CC(N3CCN(S(=O)(=O)c4ccccc4)CC3)C2=O)cc1OC (stereo not drawn)	0.1	6.0	10.4	-14.0	111.7	9.6	x	x
Nc1cc(=O)[nH]c(SCC(=O)Nc2cccc(Cl)c2)n1	7.9	-1.2	3.3	0.9	83.5	13.1	x	x
COC(=O)C1C(=O)C=C(Nc2ccc(F)cc2F)CC1c1ccc(OC)cc1 (stereo not drawn)	1.5	0.3	-3.5	1.9	104.3	-5.2	x	x
CCCCc1cc(=O)oc2cc(OCC(=O)N3CCC(C(=O)O)(c4ccccc4)CC3)ccc12	-7.3	2.2	-4.5	7.5	64.0*	0.1	112.7	94.8
CC(=O)c1c(C)[nH]c(C(=O)CSc2nc3ccc(C)cc3[nH]2)c1C	1.0	-6.8	6.7	7.1	105.4	5.9	x	x
O=C(Cc1ccccc1)NCc1ccncc1	4.5	-5.5	5.9	5.9	57.5*	1.8	102.2	97.1
CCN(CC(=O)NC1CCS(=O)(=O)C1)C(C)C(=O)Nc1ccc(F)cc1 (stereo not drawn)	-4.2	0.5	13.7	5.5	99.8	0.9	x	x
CN(C(=O)CSc1nc(O)cc(=O)n1-c1ccccc1F)c1ccccc1	2.7	-2.0	-8.1	-0.9	49.7*	4.0	107.0	106.8
COc1ccc(Cl)cc1S(=O)(=O)N1CCCC1=O	7.3	-5.0	5.3	3.2	97.8	-6.1	108.8	98.7
CC(C)c1cccc(OCC(=O)Nc2ccc(S(=O)(=O)Nc3ccccn3)cc2)c1	10.2	-2.2	16.6	1.8	94.8	-7.6	x	x
COc1ccc(C)cc1-n1nnnc1SCc1cn2ccsc2n1	2.7	4.3	9.4	3.0	62.2*	-8.6	117.7	109.8
O=C(Nc1ccncc1)c1cc(-c2ccccc2)nc2ccccc12	x	x	-6.8	x	x	-2.9	x	x
